Data: ChEMBL document CHEMBL1153726, “Synthesis and anticancer activity of sclerophytin-inspired hydroisobenzofurans” (Bioorg Med Chem Lett, 2009)

Test: Antitumor activity against human KB3 cells after 96 hrs by MTT assay
Format: functional, cell-based
Conditions: KB3, 96 h
Method in brief: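 Human KB-3 carcinoma cells exposed to increasing compound concentrations; viability read by MTT colorimetric assay after 96 h. Values are means of triplicate assays, expressed relative to untreated controls.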

| Structure (SMILES) | IC50 |
| --- | --- |
| C=C(C)[C@H]1CC(=O)C(C)=C2[C@@H](C(=O)OCC)O[C@@H](c3ccccc3Br)[C@@H]21 | 70 µM |
| C=C(C)[C@H]1CC=C(C)C2=CO[C@@H](c3ccco3)[C@@H]21 | 2 µM |
| C=C(C)[C@H]1CC=C(C)C2=CO[C@@H](c3cccc4ccccc34)[C@@H]21 | > 100 µM |
| C=C(C)[C@H]1CC=C(C)C2=CO[C@@H](c3ccccc3Br)[C@@H]21 | 4 µM |
